Reference: paper PMC2788160 (Nutrition Research and Practice, 2009)
One block for each compound: values may come before it.

Assays:
Caco-2 cell monolayer = test: Apical-to-basolateral uptake in Caco-2 differentiated monolayer; type: in vitro ADME, human; conditions: for Conc. of aloe-emodin in basolateral side / Conc. of aloin in basolateral side: 1 hr, 37℃; for Absorption percent: Caco-2 cells over 1 hour
In short: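 Caco-2 (passages 26-48; high-glucose DMEM, 10% FBS, 1% nonessential amino acids) on Transwell inserts at 5×10^4 cells/cm2, 18-24 days; TEER >550 Ω·cm2. Apical compound at 5, 10, 50 µM final (DMSO, diluted in HBSS, pH 6.0); basolateral HBSS pH 7.4; 1 hr, 37℃. C18 HPLC with/without sulfatase H-5 (45 min, 37℃) gives parent and conjugates; % absorption = basolateral×100/apical concentration.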

[1] = tested on: everted gut sac (rat small intestine); test: Everted gut sac model uptake into serosal side; type: in vitro ADME; conditions: 10 µM, 1 hr; Fig. 2
In short: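 Rats fasted overnight; small intestine flushed with 0.9% NaCl, everted in warm oxygenated TC 199 medium, filled, cut into ~2.5 cm sacs from upper/mid-jejunum (12-15 per experiment). Sacs incubated 1 hr, 37℃ in 6 ml oxygenated medium with 10 µM compound; serosal fluid collected, volume from sac weights. HPLC with/without sulfatase (difference = conjugates); uptake per mg tissue protein (modified Lowry, BSA standard).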

Conc. of aloe-emodin in basolateral side (Caco-2 cell monolayer; 5 μM apical treatment): 0.13 nmol/cm^2 culture area | Conc. of aloe-emodin in basolateral side (Caco-2 cell monolayer; 10 μM apical treatment): 0.86 nmol/cm^2 culture area | Conc. of aloe-emodin in basolateral side (Caco-2 cell monolayer; 50 μM apical treatment): 2.51 nmol/cm^2 culture area
Compound: O=C1c2cccc(O)c2C(=O)c2c(O)cc(CO)cc21 [aloe-emodin]

Absorption percent (Caco-2 cell monolayer; 5 μM): 7.61% | Absorption percent (Caco-2 cell monolayer; 10 μM): 13.64% | Absorption percent (Caco-2 cell monolayer; 50 μM): 8.14%
Compound: CC(=O)Cc1cc(=O)c2c(C)cc(O)c([C@@H]3O[C@H](CO)[C@@H](O)[C@H](O)[C@H]3O)c2o1 [aloesin]
% absorption in everted gut sac compared to Caco-2 monolayer [1]: more aloesin were shown to be absorbed in the gut sac compared to the Caco-2 monolayer

Conc. of aloin in basolateral side (Caco-2 cell monolayer; 5 μM apical treatment): 0.11 nmol/cm^2 culture area | Conc. of aloin in basolateral side (Caco-2 cell monolayer; 10 μM apical treatment): 0.42 nmol/cm^2 culture area | Conc. of aloin in basolateral side (Caco-2 cell monolayer; 50 μM apical treatment): 1.99 nmol/cm^2 culture area
Compound: O=C1c2c(O)cccc2C([C@@H]2O[C@H](CO)[C@@H](O)[C@H](O)[C@H]2O)c2cc(CO)cc(O)c21 (stereo partly shown) [aloin]
